Experimental data reported in ChEMBL document CHEMBL4393737, “Synthesis of quinoline derivatives as diabetic II inhibitors and molecular docking studies” (Bioorg Med Chem, 2019).
pIC50: −log10 of the molar value.

Experiments:
[1] = Inhibition of Saccharomyces cerevisiae alpha-glucosidase using para-nitrophenyl-alpha-D-glucopyranoside as substrate preincubated for 5 mins followed by substrate addition and measured after 5 mins; conditions: for pIC50: read-out: IC50
Method in brief: (§1)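 Baker's yeast α-glucosidase (EC 3.2.1.20) in 100 mM phosphate buffer, pH 6.8. Compounds came from 5 mg/mL DMSO stocks and were incubated with enzyme for 5 min. p-Nitrophenyl-α-D-glucopyranoside (5 mM solution) was then added and incubated for 5 min, and absorbance read at 405 nm. Blanks with buffer in place of substrate gave background; acarbose served as positive control.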

Saccharomyces cerevisiae = test: Inhibition of Saccharomyces cerevisiae alpha-glucosidase using para-nitrophenyl-alpha-D-glucopyranoside as substrate preincubated for 5 mins followed by substrate addition and measured after 5 mins relative to control; design: concentration or dose not given beside the values; method in brief: as §1

| pIC50 [1] | IC50 [1] | inhibition (Saccharomyces cerevisiae) [%] | Structure (SMILES) |
| --- | --- | --- | --- |
| 4.85 | – | – | O=C(N/N=C\c1ccc(O)cc1O)c1ccc2ncccc2c1 |
| 4.88 | – | – | O=C(N/N=C\c1ccccc1O)c1ccc2ncccc2c1 |
| 4.84 | – | – | COc1ccc(/C=N\NC(=O)c2ccc3ncccc3c2)cc1O |
| – | Not Active | < 50 | Cc1cccc(C)c1/C=N\NC(=O)c1ccc2ncccc2c1 |
| 4.67 | – | – | COc1ccc(/C=N\NC(=O)c2ccc3ncccc3c2)c(O)c1 |
| 4.31 | – | – | O=C(N/N=C\c1cccc(O)c1)c1ccc2ncccc2c1 |
| 4.54 | – | – | O=C(N/N=C\c1ccco1)c1ccc2ncccc2c1 |
| 5.21 | – | – | O=C(N/N=C\c1ccc(O)c(O)c1)c1ccc2ncccc2c1 |
| – | Not Active | < 50 | COc1cccc(/C=N\NC(=O)c2ccc3ncccc3c2)c1 |
| – | Not Active | < 50 | O=C(N/N=C\c1cccc([N+](=O)[O-])c1)c1ccc2ncccc2c1 |
| 4.45 | – | – | O=C(N/N=C\c1cccs1)c1ccc2ncccc2c1 |
| – | Not Active | < 50 | O=C(N/N=C\c1cccnc1)c1ccc2ncccc2c1 |
| 5.03 | – | – | O=C(N/N=C\c1cccc(O)c1O)c1ccc2ncccc2c1 |
| 4.54 | – | – | O=C(N/N=C\c1ccc(F)cc1)c1ccc2ncccc2c1 |
| 4.32 | – | – | O=C(N/N=C\c1cccc(F)c1)c1ccc2ncccc2c1 |
| 4.91 | – | – | O=C(N/N=C\c1cc(O)ccc1O)c1ccc2ncccc2c1 |
| 4.42 | – | – | O=C(N/N=C\c1ccccn1)c1ccc2ncccc2c1 |
| – | Not Active | < 50 | COc1ccc(/C=N\NC(=O)c2ccc3ncccc3c2)cc1OC |
| – | Not Active | < 50 | O=C(N/N=C\c1ccncc1)c1ccc2ncccc2c1 |
| 4.42 | – | – | O=C(N/N=C\c1ccccc1[N+](=O)[O-])c1ccc2ncccc2c1 |
| – | Not Active | < 50 | O=C(N/N=C\c1ccc([N+](=O)[O-])cc1)c1ccc2ncccc2c1 |
| – | Not Active | < 50 | COc1ccc(/C=N\NC(=O)c2ccc3ncccc3c2)cc1 |
| 4.63 | – | – | O=C(N/N=C\c1ccc(O)cc1)c1ccc2ncccc2c1 |
| 5.13 | – | – | O=C(N/N=C\c1ccccc1F)c1ccc2ncccc2c1 |
| 4.74 | – | – | COc1ccc(O)c(/C=N\NC(=O)c2ccc3ncccc3c2)c1 |
